Measured values published in ChEMBL document CHEMBL5058577, “EUbOPEN Chemogenomics Library 2 (Multiplex)” (2022).

Tested on: HEK-293T
Assay: Multiplex assay against HEK293T
Type: toxicity, cell-based
Conditions: human
Method in brief: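 Imaging took place on a CQ1 microscope at 37°C and 5% CO2 once compound had been added to live cells stained at seeding with Hoechst33342, BioTracker Green Microtubule Cytoskeleton Dye, MitoTracker Red and Annexin V Alexa Fluor 680. CellPathfinder machine-learning gating classed cells as Hoechst high-intensity objects or normal cells, classed normal cells as having healthy, pyknosed or fragmented nuclei, and classed pyknosed cells as mitotic or apoptotic. Tubulin, mitochondrial-mass and membrane-permeability phenotypes are per cents of the healthy-nucleus cells.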

[1] = 12 h, 1 µM, compound concentration 1 uM, replicate 1
[2] = 12 h, 1 µM, compound concentration 1 uM, replicate 2
[3] = 12 h, 10 µM, compound concentration 10 uM, replicate 1
[4] = 12 h, 10 µM, compound concentration 10 uM, replicate 2
[5] = 24 h, 1 µM, compound concentration 1 uM, replicate 1
[6] = 24 h, 1 µM, compound concentration 1 uM, replicate 2
[7] = 24 h, 10 µM, compound concentration 10 uM, replicate 1
[8] = 24 h, 10 µM, compound concentration 10 uM, replicate 2
[9] = 48 h, 1 µM, compound concentration 1 uM, replicate 1
[10] = 48 h, 1 µM, compound concentration 1 uM, replicate 2
[11] = 48 h, 10 µM, compound concentration 10 uM, replicate 1
[12] = 48 h, 10 µM, compound concentration 10 uM, replicate 2

Cc1onc(-c2ccccc2Cl)c1C(=O)N(C)c1ccc(Cl)cc1
Population Apoptotic (%) [1]: 35%
Population Fragmented Nuclei (%) [1]: 8%
Population Healthy Nuclei (%) [1]: 79%
Population Hoechst High Intensity Objects (%) [1]: 9%
Population Membrane Permeable-Phenotype (%) [1]: 0%
Population Mitochondria Different-Phenotype (%) [1]: 41%
Population Mitotic Cells (%) [1]: 64%
Population Normal (%) [1]: 90%
Population Pyknosed Nuclei (%) [1]: 12%
Population Tubulin-Different-Phenotype (%) [1]: 25%
Total Cell Count [1]: 375
Population Apoptotic (%) [2]: 37%
Population Fragmented Nuclei (%) [2]: 3%
Population Healthy Nuclei (%) [2]: 84%
Population Hoechst High Intensity Objects (%) [2]: 6%
Population Mitochondria Different-Phenotype (%) [2]: 59%
Population Mitotic Cells (%) [2]: 62%
Population Normal (%) [2]: 93%
Total Cell Count [2]: 320
Population Apoptotic (%) [3]: 38%
Population Fragmented Nuclei (%) [3]: 7%
Population Healthy Nuclei (%) [3]: 79%
Population Hoechst High Intensity Objects (%) [3]: 12%
Population Membrane Permeable-Phenotype (%) [3]: 0%
Population Mitochondria Different-Phenotype (%) [3]: 49%
Population Mitotic Cells (%) [3]: 61%
Population Normal (%) [3]: 87%
Population Pyknosed Nuclei (%) [3]: 13%
Population Tubulin-Different-Phenotype (%) [3]: 43%
Total Cell Count [3]: 357
Population Apoptotic (%) [4]: 45%
Population Fragmented Nuclei (%) [4]: 4%
Population Healthy Nuclei (%) [4]: 80%
Population Hoechst High Intensity Objects (%) [4]: 6%
Population Mitochondria Different-Phenotype (%) [4]: 65%
Population Mitotic Cells (%) [4]: 54%
Population Normal (%) [4]: 93%
Population Pyknosed Nuclei (%) [4]: 14%
Population Tubulin-Different-Phenotype (%) [4]: 35%
Total Cell Count [4]: 330
Population Apoptotic (%) [5]: 23%
Population Fragmented Nuclei (%) [5]: 9%
Population Healthy Nuclei (%) [5]: 81%
Population Hoechst High Intensity Objects (%) [5]: 5%
Population Membrane Permeable-Phenotype (%) [5]: 1%
Population Mitochondria Different-Phenotype (%) [5]: 21%
Population Mitotic Cells (%) [5]: 76%
Population Normal (%) [5]: 94%
Population Pyknosed Nuclei (%) [5]: 9%
Population Tubulin-Different-Phenotype (%) [5]: 14%
Total Cell Count [5]: 523
Population Apoptotic (%) [6]: 42%
Population Fragmented Nuclei (%) [6]: 5%
Population Hoechst High Intensity Objects (%) [6]: 3%
Population Mitochondria Different-Phenotype (%) [6]: 44%
Population Mitotic Cells (%) [6]: 57%
Population Normal (%) [6]: 96%
Population Pyknosed Nuclei (%) [6]: 12%
Population Tubulin-Different-Phenotype (%) [6]: 18%
Total Cell Count [6]: 383
Population Apoptotic (%) [7]: 45%
Population Fragmented Nuclei (%) [7]: 8%
Population Healthy Nuclei (%) [7]: 79%
Population Hoechst High Intensity Objects (%) [7]: 5%
Population Membrane Permeable-Phenotype (%) [7]: 1%
Population Mitochondria Different-Phenotype (%) [7]: 32%
Population Mitotic Cells (%) [7]: 54%
Population Normal (%) [7]: 94%
Population Pyknosed Nuclei (%) [7]: 12%
Population Tubulin-Different-Phenotype (%) [7]: 20%
Total Cell Count [7]: 478
Population Apoptotic (%) [8]: 29%
Population Fragmented Nuclei (%) [8]: 7%
Population Healthy Nuclei (%) [8]: 82%
Population Hoechst High Intensity Objects (%) [8]: 3%
Population Membrane Permeable-Phenotype (%) [8]: 0%
Population Mitochondria Different-Phenotype (%) [8]: 47%
Population Mitotic Cells (%) [8]: 70%
Population Normal (%) [8]: 96%
Population Pyknosed Nuclei (%) [8]: 9%
Total Cell Count [8]: 413
Population Apoptotic (%) [9]: 21%
Population Fragmented Nuclei (%) [9]: 14%
Population Healthy Nuclei (%) [9]: 79%
Population Hoechst High Intensity Objects (%) [9]: 2%
Population Membrane Permeable-Phenotype (%) [9]: 0%
Population Mitochondria Different-Phenotype (%) [9]: 11%
Population Mitotic Cells (%) [9]: 78%
Population Normal (%) [9]: 97%
Population Pyknosed Nuclei (%) [9]: 6%
Population Tubulin-Different-Phenotype (%) [9]: 9%
Total Cell Count [9]: 932
Population Apoptotic (%) [10]: 31%
Population Fragmented Nuclei (%) [10]: 11%
Population Healthy Nuclei (%) [10]: 82%
Population Membrane Permeable-Phenotype (%) [10]: 1%
Population Mitochondria Different-Phenotype (%) [10]: 23%
Population Mitotic Cells (%) [10]: 68%
Population Pyknosed Nuclei (%) [10]: 5%
Population Tubulin-Different-Phenotype (%) [10]: 12%
Total Cell Count [10]: 620
Population Apoptotic (%) [11]: 33%
Population Fragmented Nuclei (%) [11]: 14%
Population Healthy Nuclei (%) [11]: 76%
Population Hoechst High Intensity Objects (%) [11]: 3%
Population Membrane Permeable-Phenotype (%) [11]: 1%
Population Mitochondria Different-Phenotype (%) [11]: 16%
Population Mitotic Cells (%) [11]: 66%
Population Normal (%) [11]: 96%
Population Pyknosed Nuclei (%) [11]: 8%
Population Tubulin-Different-Phenotype (%) [11]: 15%
Total Cell Count [11]: 755
Population Apoptotic (%) [12]: 20%
Population Fragmented Nuclei (%) [12]: 12%
Population Healthy Nuclei (%) [12]: 81%
Population Membrane Permeable-Phenotype (%) [12]: 0%
Population Mitochondria Different-Phenotype (%) [12]: 25%
Population Mitotic Cells (%) [12]: 79%
Population Pyknosed Nuclei (%) [12]: 6%
Population Tubulin-Different-Phenotype (%) [12]: 16%
Total Cell Count [12]: 652
